Results reported in ChEMBL document CHEMBL1150393, “Evaluation of radiolabeled (hetero)aromatic analogues of N-(2-diethylaminoethyl)-4-iodobenzamide for imaging and targeted radionuclide therapy of melanoma” (J Med Chem, 2008).
Blank lines part the entries; values can stand above or below the compound they belong to.

Assays:
[1] = Binding affinity to melanin in water; parameters: concentration or dose not given beside the values; conditions: tested as the 125I-labelled form
[2] = Binding affinity to melanin in phosphate buffer solution; parameters: concentration or dose not given beside the values; conditions: tested as the 125I-labelled form
[3] = Biodistribution in gall bladder of C57BL/6 mouse bearing mouse B16-F0 cells at 0.74 to 0.92 MBq, iv after 3 hrs; format: ADME, organism-based; conditions: in vivo
Method in brief: (§1)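 Male C57BL6 mice with s.c. left-flank B16-F0 melanoma (5 × 10⁵ cells in PBS). Two mice per time point frozen in liquid nitrogen after CO₂ sacrifice. Eight 40 µm whole-body cryosections per mouse read by multiwire proportional counter. cpm/mm² converted to kBq/g and expressed as %ID/g.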

[4] = Partition coefficient, log P in phosphate buffer solution at pH 7.4; format: physicochemical
Method in brief: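 Shake-flask partition: 50 µM [¹²⁵I]-labelled compound in phosphate buffer pH 7.4 was mixed with 2 mL n-octanol. Each phase was γ-counted, P was taken as the octanol/buffer activity ratio, and log P was reported.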

[5] = Drug excretion in mouse B16-F0 cells bearing C57BL/6 mouse urine at 0.74 to 0.92 MBq, iv after 72 hrs; format: ADME, organism-based; conditions: in vivo
Method in brief: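 Urine was collected from two B16-F0 tumour-bearing C57BL6 mice for up to 72 h after iv tail-vein injection of the [¹²⁵I]-labelled compound (0.1 µmol). Samples were counted to give cumulative urinary excretion as %ID.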

[6] = Biodistribution in tumor of C57BL/6 mouse bearing mouse B16-F0 cells at 0.74 to 0.92 MBq, iv after 1 hr; format: ADME, organism-based, Neoplasm; conditions: in vivo
Method in brief: (§2)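 [¹²⁵I]-labelled compound given iv by tail vein (0.1 µmol per mouse) to male C57BL6 mice bearing s.c. B16-F0 flank tumours (5 × 10⁵ cells in PBS). Two mice per time point were killed by CO₂, frozen in liquid nitrogen and cut into 40 µm cryosections, eight slices per mouse. Slice radioactivity was read on a multiwire proportional counter, converted to kBq/g and reported as %ID/g.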

[7] = Biodistribution in tumor of C57BL/6 mouse bearing mouse B16-F0 cells at 0.74 to 0.92 MBq, iv after 3 hrs; format: ADME, organism-based, Neoplasm; conditions: in vivo; method in brief: as §2
[8] = Biodistribution in tumor of C57BL/6 mouse bearing mouse B16-F0 cells at 0.74 to 0.92 MBq, iv after 6 hrs; format: ADME, organism-based, Neoplasm; conditions: in vivo; method in brief: as §2
[9] = Biodistribution in tumor of C57BL/6 mouse bearing mouse B16-F0 cells at 0.74 to 0.92 MBq, iv after 24 hrs; format: ADME, organism-based, Neoplasm; conditions: in vivo; method in brief: as §2
[10] = Biodistribution in tumor of C57BL/6 mouse bearing mouse B16-F0 cells at 0.74 to 0.92 MBq, iv after 72 hrs; format: ADME, organism-based, Neoplasm; conditions: in vivo; method in brief: as §2
[11] = Ratio of drug level in tumor to liver of C57BL/6 mouse bearing mouse B16-F0 cells at 0.74 to 0.92 MBq, iv after 1 hr; format: ADME, organism-based; conditions: in vivo
Method in brief: (§3)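 Tumour and organ radioactive concentrations came from whole-body cryosection counting (40 µm slices, eight per mouse, two mice per time) after tail-vein injection of the [¹²⁵I]-labelled compound (0.1 µmol) into male C57BL6 mice bearing s.c. B16-F0 melanoma. Each value is the ratio of the tumour concentration to the organ concentration.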

[12] = Ratio of drug level in tumor to liver of C57BL/6 mouse bearing mouse B16-F0 cells at 0.74 to 0.92 MBq, iv after 3 hrs; format: ADME, organism-based; conditions: in vivo; method in brief: as §3
[13] = Ratio of drug level in tumor to lung of C57BL/6 mouse bearing mouse B16-F0 cells at 0.74 to 0.92 MBq, iv after 1 hr; format: ADME, organism-based; conditions: in vivo; method in brief: as §3
[14] = Ratio of drug level in tumor to brain of C57BL/6 mouse bearing mouse B16-F0 cells at 0.74 to 0.92 MBq, iv after 1 hr; format: ADME, organism-based; conditions: in vivo; method in brief: as §3
Brain = assay: Biodistribution in brain of C57BL/6 mouse bearing mouse B16-F0 cells at 0.74 to 0.92 MBq, iv after 1 hr; format: ADME, organism-based; conditions: in vivo; method in brief: as §1
[15] = Biodistribution in intestinal content of C57BL/6 mouse bearing mouse B16-F0 cells at 0.74 to 0.92 MBq, iv after 1 hr; format: ADME, organism-based; conditions: in vivo; method in brief: as §1
[16] = Biodistribution in intestinal content of C57BL/6 mouse bearing mouse B16-F0 cells at 0.74 to 0.92 MBq, iv after 3 hrs; format: ADME, organism-based; conditions: in vivo; method in brief: as §1
[17] = Biodistribution in intestinal content of C57BL/6 mouse bearing mouse B16-F0 cells at 0.74 to 0.92 MBq, iv after 6 hrs; format: ADME, organism-based; conditions: in vivo; method in brief: as §1
[18] = Biodistribution in Stomach content of C57BL/6 mouse bearing mouse B16-F0 cells at 0.74 to 0.92 MBq, iv after 1 hr; format: ADME, organism-based; conditions: in vivo; method in brief: as §1
[19] = Biodistribution in Stomach content of C57BL/6 mouse bearing mouse B16-F0 cells at 0.74 to 0.92 MBq, iv after 3 hrs; format: ADME, organism-based; conditions: in vivo; method in brief: as §1
[20] = Biodistribution in Stomach content of C57BL/6 mouse bearing mouse B16-F0 cells at 0.74 to 0.92 MBq, iv after 6 hrs; format: ADME, organism-based; conditions: in vivo; method in brief: as §1
Liver [21] = assay: Biodistribution in liver of C57BL/6 mouse bearing mouse B16-F0 cells at 0.74 to 0.92 MBq, iv after 1 hr; format: ADME, organism-based; conditions: in vivo; method in brief: as §1
Liver [22] = assay: Biodistribution in liver of C57BL/6 mouse bearing mouse B16-F0 cells at 0.74 to 0.92 MBq, iv after 3 hrs; format: ADME, organism-based; conditions: in vivo; method in brief: as §1
Muscle tissue [23] = assay: Biodistribution in muscle of C57BL/6 mouse bearing mouse B16-F0 cells at 0.74 to 0.92 MBq, iv after 1 hr; format: ADME, organism-based; conditions: in vivo; method in brief: as §1
Lung = assay: Biodistribution in lung of C57BL/6 mouse bearing mouse B16-F0 cells at 0.74 to 0.92 MBq, iv after 1 hr; format: ADME, organism-based; conditions: in vivo; method in brief: as §1
Spleen = assay: Biodistribution in spleen of C57BL/6 mouse bearing mouse B16-F0 cells at 0.74 to 0.92 MBq, iv after 1 hr; format: ADME, organism-based; conditions: in vivo; method in brief: as §2
Kidney = assay: Biodistribution in kidney of C57BL/6 mouse bearing mouse B16-F0 cells at 0.74 to 0.92 MBq, iv after 1 hr; format: ADME, organism-based; conditions: in vivo; method in brief: as §1
Blood = assay: Biodistribution in blood of C57BL/6 mouse bearing mouse B16-F0 cells at 0.74 to 0.92 MBq, iv after 1 hr; format: ADME, organism-based; conditions: in vivo; method in brief: as §1
Thyroid gland [24] = assay: Biodistribution in thyroid of C57BL/6 mouse bearing mouse B16-F0 cells at 0.74 to 0.92 MBq, iv after 1 hr; format: ADME, organism-based; conditions: in vivo; method in brief: as §2
Thyroid gland [25] = assay: Biodistribution in thyroid of C57BL/6 mouse bearing mouse B16-F0 cells at 0.74 to 0.92 MBq, iv after 3 hrs; format: ADME, organism-based; conditions: in vivo; method in brief: as §2
Thyroid gland [26] = assay: Biodistribution in thyroid of C57BL/6 mouse bearing mouse B16-F0 cells at 0.74 to 0.92 MBq, iv after 6 hrs; format: ADME, organism-based; conditions: in vivo; method in brief: as §2
Thyroid gland [27] = assay: Biodistribution in thyroid of C57BL/6 mouse bearing mouse B16-F0 cells at 0.74 to 0.92 MBq, iv after 24 hrs; format: ADME, organism-based; conditions: in vivo; method in brief: as §2
[28] = Biodistribution in uvea of C57BL/6 mouse bearing mouse B16-F0 cells at 0.74 to 0.92 MBq, iv after 1 hr; format: ADME, organism-based, Uveal tract; conditions: in vivo; method in brief: as §2
[29] = Biodistribution in uvea of C57BL/6 mouse bearing mouse B16-F0 cells at 0.74 to 0.92 MBq, iv after 3 hrs; format: ADME, organism-based, Uveal tract; conditions: in vivo; method in brief: as §2
[30] = Biodistribution in uvea of C57BL/6 mouse bearing mouse B16-F0 cells at 0.74 to 0.92 MBq, iv after 6 hrs; format: ADME, organism-based, Uveal tract; conditions: in vivo; method in brief: as §2
[31] = Biodistribution in uvea of C57BL/6 mouse bearing mouse B16-F0 cells at 0.74 to 0.92 MBq, iv after 24 hrs; format: ADME, organism-based, Uveal tract; conditions: in vivo; method in brief: as §2
[32] = Biodistribution in uvea of C57BL/6 mouse bearing mouse B16-F0 cells at 0.74 to 0.92 MBq, iv after 72 hrs; format: ADME, organism-based, Uveal tract; conditions: in vivo; method in brief: as §2
[33] = Biodistribution in intestinal content of C57BL/6 mouse bearing mouse B16-F0 cells at 0.74 to 0.92 MBq, iv after 24 hrs; format: ADME, organism-based; conditions: in vivo; method in brief: as §1
Muscle tissue [34] = assay: Biodistribution in muscle of C57BL/6 mouse bearing mouse B16-F0 cells at 0.74 to 0.92 MBq, iv after 3 hrs; format: ADME, organism-based; conditions: in vivo; method in brief: as §1
Pancreas = assay: Biodistribution in pancreas of C57BL/6 mouse bearing mouse B16-F0 cells at 0.74 to 0.92 MBq, iv after 1 hr; format: ADME, organism-based; conditions: in vivo; method in brief: as §1

Compound: CCN(CC)CCNC(=O)c1cc2c(I)cccc2s1
- Activity [1]: 87.6%
- Activity [2]: 56.1%

Compound: CCN(CC)CCNC(=O)c1cnc2cc(I)ccc2n1
- Activity [1]: 67.4%
- Activity [2]: 47.3%

Compound: CCN(CC)CCNC(=O)c1cc2c([125I])cccc2s1.Cl
- Drug uptake [3]: 65.56 % ID/g
- logD [4]: 1.54
- Activity [5]: 52.6%
- Drug uptake [6]: 12.5 % ID/g
- Drug uptake [7]: 10 % ID/g
- Drug uptake [8]: 8.7 % ID/g
- Drug uptake [9]: 7.3 % ID/g
- Drug uptake [10]: 1.7 % ID/g
- Ratio [11]: 5.64
- Ratio [12]: 7.98
- Ratio [13]: 3.38
- Ratio [14]: 15.4
- Drug uptake (Brain): 0.81 % ID/g
- Drug uptake [15]: 71.13 % ID/g
- Drug uptake [16]: 73.02 % ID/g
- Drug uptake [17]: 37.7 % ID/g
- Drug uptake [18]: 20 % ID/g
- Drug uptake [19]: 5.93 % ID/g
- Drug uptake [20]: 18.77 % ID/g
- Drug uptake (Liver [21]): 2.21 % ID/g
- Drug uptake (Liver [22]): 1.25 % ID/g
- Drug uptake (Muscle tissue [23]): 0.77 % ID/g
- Drug uptake (Lung): 3.69 % ID/g
- Drug uptake (Spleen): 3.88 % ID/g
- Drug uptake (Kidney): 5.61 % ID/g
- Drug uptake (Blood): 1.37 % ID/g
- Drug uptake (Thyroid gland [24]): 24.03 % ID/g
- Drug uptake (Thyroid gland [25]): 67.21 % ID/g
- Drug uptake (Thyroid gland [26]): 139.12 % ID/g
- Drug uptake (Thyroid gland [27]): 79.82 % ID/g
- Drug uptake [28]: 16.09 % ID/g
- Drug uptake [29]: 19.51 % ID/g
- Drug uptake [30]: 16.29 % ID/g
- Drug uptake [31]: 11.06 % ID/g
- Drug uptake [32]: 9.22 % ID/g

Compound: CCN(CC)CCNC(=O)c1cn2cc([125I])ccc2n1.Cl.Cl
- logD [4]: 0.71
- Activity [5]: 36.8%
- Drug uptake [6]: 5.7 % ID/g
- Drug uptake [7]: 7.1 % ID/g
- Drug uptake [8]: 8.1 % ID/g
- Drug uptake [9]: 8 % ID/g
- Drug uptake [10]: 2.7 % ID/g
- Ratio [11]: 1.43
- Ratio [12]: 7.21
- Ratio [13]: 2.34
- Drug uptake [15]: 9.48 % ID/g
- Drug uptake [16]: 78.03 % ID/g
- Drug uptake [17]: 56.39 % ID/g
- Drug uptake [33]: 2.68 % ID/g
- Drug uptake [18]: 4.55 % ID/g
- Drug uptake [19]: 5.19 % ID/g
- Drug uptake [20]: 16.57 % ID/g
- Drug uptake (Liver [21]): 3.97 % ID/g
- Drug uptake (Liver [22]): 0.99 % ID/g
- Drug uptake (Muscle tissue [23]): 0.51 % ID/g
- Drug uptake (Muscle tissue [34]): 0.09 % ID/g
- Drug uptake (Pancreas): 7.52 % ID/g
- Drug uptake (Lung): 2.42 % ID/g
- Drug uptake (Spleen): 13.07 % ID/g
- Drug uptake (Kidney): 2.99 % ID/g
- Drug uptake (Blood): 0.68 % ID/g
- Drug uptake [28]: 17.43 % ID/g
- Drug uptake [29]: 19.18 % ID/g
- Drug uptake [30]: 26.81 % ID/g
- Drug uptake [31]: 11.54 % ID/g
- Drug uptake [32]: 9.55 % ID/g

Further lines, results first:

- Activity [1]: 87.4%
- Activity [2]: 43.2%
Compound: CCN(CC)CCNC(=O)c1ccc2cc(I)ccc2n1

- Activity [1]: 28.1%
- Activity [2]: 3.5%
Compound: CCN(CC)CCNC(=O)c1ccc(I)nc1

- Activity [1]: 75.3%
- Activity [2]: 11.6%
Compound: CCN(CC)CCNC(=O)c1cn2cc(I)ccc2n1

- Activity [5]: 83.1%
- Drug uptake [7]: 9.1 % ID/g
- Drug uptake [8]: 7.7 % ID/g
- Drug uptake [9]: 3.7 % ID/g
- Drug uptake [10]: 0.8 % ID/g
Compound: CCN(CC)CCNC(=O)c1ccc(I)cc1
